Source: ChEMBL document CHEMBL1932977, “Synthesis of pyrazolo[3,4-b]pyridines under microwave irradiation in multi-component reactions and their antitumor and antimicrobial activities - Part 1” (Eur J Med Chem, 2012)
Calls of active or inactive are those of the source.

Assays:
Fusarium oxysporum = test: Antifungal activity against Fusarium oxysporum at 10 mg/ml after 24 hrs by cut-plug method; format: functional
Method in brief: (§1)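 Cut-plug agar diffusion. Bacteria grown on nutrient agar and fungi on Sabouraud agar slopes, strains from a university culture collection. Plates seeded with 1 ml of diluted inoculum (10⁷ CFU/ml) spread after solidification. Wells cut and filled with compound in DMSO at 10 mg/ml. Plates incubated at 30 °C for 24 h, then inhibition-zone diameters (mm) measured.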

Escherichia coli = test: Antibacterial activity against Escherichia coli at 10 mg/ml after 24 hrs by cut-plug method; format: functional; method in brief: as §1
Penicillium expansum = test: Antifungal activity against Penicillium expansum at 10 mg/ml after 24 hrs by cut-plug method; format: functional; method in brief: as §1
Enterobacter cloacae = test: Antibacterial activity against Enterobacter cloacae at 10 mg/ml after 24 hrs by cut-plug method; format: functional; method in brief: as §1
Bacillus = test: Antibacterial activity against Bacillus at 10 mg/ml after 24 hrs by cut-plug method; format: functional; method in brief: as §1
Serratia = test: Antibacterial activity against Serratia at 10 mg/ml after 24 hrs by cut-plug method; format: functional; method in brief: as §1
HepG2 = test: Cytotoxicity against human HepG2 by sulforhodamie B colorimetric assay; format: functional, cell-based
Method in brief: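 HEPG2 human liver cancer cells, compound-treated against untreated control. Read by SRB: TCA-fixed cultures stained 30 min with 0.4% w/v SRB in 1% acetic acid, bound dye extracted with 10 mM Tris, optical density read on a plate reader. Surviving fraction as percent growth. IC50 estimated by probit regression.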

[1] = Homo sapiens, HepG2, read-out: IC50

O=C(O)c1cc(-c2ccccc2)c2c(-c3cccnc3)nn(-c3ccccc3)c2n1
inactive: diameter of the inhibition zone (DIZ) (Fusarium oxysporum) | diameter of the inhibition zone (DIZ) (Escherichia coli) | diameter of the inhibition zone (DIZ) (Penicillium expansum) | diameter of the inhibition zone (DIZ) (Enterobacter cloacae) | diameter of the inhibition zone (DIZ) (Bacillus)

COc1ccc(-c2c(C#N)c(-c3ccc([N+](=O)[O-])cc3)nc3c2c(-c2cccnc2)nn3-c2ccccc2)cc1
13.5 µg/mL: IC50 (HepG2; [1])
inactive: diameter of the inhibition zone (DIZ) (Fusarium oxysporum) | diameter of the inhibition zone (DIZ) (Serratia) | diameter of the inhibition zone (DIZ) (Enterobacter cloacae) | diameter of the inhibition zone (DIZ) (Bacillus)

COc1ccc(-c2c(C#N)c(-c3ccc(F)cc3)nc3c2c(-c2cccnc2)nn3-c2ccccc2)cc1
inactive: diameter of the inhibition zone (DIZ) (Fusarium oxysporum) | diameter of the inhibition zone (DIZ) (Escherichia coli) | diameter of the inhibition zone (DIZ) (Penicillium expansum) | diameter of the inhibition zone (DIZ) (Enterobacter cloacae) | diameter of the inhibition zone (DIZ) (Bacillus)
3.43 µg/mL: IC50 (HepG2; [1])

O=C(O)c1cc(-c2ccc(Br)cc2)c2c(-c3cccnc3)nn(-c3ccccc3)c2n1
inactive: diameter of the inhibition zone (DIZ) (Fusarium oxysporum) | diameter of the inhibition zone (DIZ) (Escherichia coli) | diameter of the inhibition zone (DIZ) (Penicillium expansum) | diameter of the inhibition zone (DIZ) (Enterobacter cloacae) | diameter of the inhibition zone (DIZ) (Bacillus)

COc1ccc(-c2c(C#N)c(-c3ccc(Cl)cc3)nc3c2c(-c2cccnc2)nn3-c2ccccc2)cc1
4 µg/mL: IC50 (HepG2; [1])
inactive: diameter of the inhibition zone (DIZ) (Fusarium oxysporum) | diameter of the inhibition zone (DIZ) (Serratia) | diameter of the inhibition zone (DIZ) (Escherichia coli) | diameter of the inhibition zone (DIZ) (Penicillium expansum) | diameter of the inhibition zone (DIZ) (Enterobacter cloacae) | diameter of the inhibition zone (DIZ) (Bacillus)

COc1cccc2c1C(=O)c1c(O)c3c(c(O)c1C2=O)C[C@@](O)(C(=O)CO)C[C@@H]3O[C@H]1C[C@H](N)[C@H](O)[C@H](C)O1 [DOXORUBICIN]
3.73 µg/mL: IC50 (HepG2; [1])

O=C(O)c1cc(-c2ccc(O)cc2)c2c(-c3cccnc3)nn(-c3ccccc3)c2n1
inactive: diameter of the inhibition zone (DIZ) (Escherichia coli) | diameter of the inhibition zone (DIZ) (Penicillium expansum) | diameter of the inhibition zone (DIZ) (Enterobacter cloacae) | diameter of the inhibition zone (DIZ) (Bacillus)

COc1ccc(-c2c(C#N)c(-c3cccnc3)nc3c2c(-c2cccnc2)nn3-c2ccccc2)cc1
3.73 µg/mL: IC50 (HepG2; [1])
inactive: diameter of the inhibition zone (DIZ) (Fusarium oxysporum) | diameter of the inhibition zone (DIZ) (Serratia) | diameter of the inhibition zone (DIZ) (Escherichia coli) | diameter of the inhibition zone (DIZ) (Penicillium expansum) | diameter of the inhibition zone (DIZ) (Enterobacter cloacae)

CN(C)c1ccc(-c2cc(C(=O)O)nc3c2c(-c2cccnc2)nn3-c2ccccc2)cc1
inactive: diameter of the inhibition zone (DIZ) (Escherichia coli) | diameter of the inhibition zone (DIZ) (Penicillium expansum) | diameter of the inhibition zone (DIZ) (Bacillus)

COc1ccc(-c2c(C#N)c(-c3ccc(C)cc3)nc3c2c(-c2cccnc2)nn3-c2ccccc2)cc1
4.34 µg/mL: IC50 (HepG2; [1])
inactive: diameter of the inhibition zone (DIZ) (Fusarium oxysporum) | diameter of the inhibition zone (DIZ) (Penicillium expansum) | diameter of the inhibition zone (DIZ) (Enterobacter cloacae) | diameter of the inhibition zone (DIZ) (Bacillus)

COc1ccc(-c2c(C#N)c(-c3ccccc3)nc3c2c(-c2cccnc2)nn3-c2ccccc2)cc1
Not Active: IC50 (HepG2; hepg2)
inactive: diameter of the inhibition zone (DIZ) (Fusarium oxysporum) | diameter of the inhibition zone (DIZ) (Serratia) | diameter of the inhibition zone (DIZ) (Escherichia coli) | diameter of the inhibition zone (DIZ) (Penicillium expansum) | diameter of the inhibition zone (DIZ) (Enterobacter cloacae) | diameter of the inhibition zone (DIZ) (Bacillus)

COc1ccc(-c2cc(C(=O)O)nc3c2c(-c2cccnc2)nn3-c2ccccc2)cc1
inactive: diameter of the inhibition zone (DIZ) (Penicillium expansum)

CCN(CC)c1ccc(-c2cc(C(=O)O)nc3c2c(-c2cccnc2)nn3-c2ccccc2)cc1
inactive: diameter of the inhibition zone (DIZ) (Serratia) | diameter of the inhibition zone (DIZ) (Escherichia coli) | diameter of the inhibition zone (DIZ) (Penicillium expansum) | diameter of the inhibition zone (DIZ) (Enterobacter cloacae) | diameter of the inhibition zone (DIZ) (Bacillus)
